Screens from PubChem.
Hits are enriched below; roughly 1.9% of the tested compounds scored in any of these assays.
Rin1 Abl inh: human Rin1-Abl interaction inhibition; TR-FRET Rin1/Abl binding, biochemical; inhibition, % at 7.35 µM; 360,000 compounds, 0.4% hits; in the data active means inhibition above about 5%, passing the limit was not always enough
MBD2 DNA inh: MBD2-methylated oligo binding inhibition. TR-FRET, MBD2 binding to methylated oligonucleotide. inhibition, % at 4.4 µM. 370,000 compounds, 0.31% hits; in the data active means inhibition above about 13%
LEDGF integ inh: blocks HIV-1 LEDGF/p75-dependent DNA integration; TR-FRET IN-LEDGF/p75 DNA integration, Eu/Cy5; inhibition, % at 3.7 µM; 370,000 compounds, 0.64% hits; AID 743269;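 active means inhibition above the screen-wide mean plus 3 SD, cut at about 13% in these data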;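 further: signal is the Cy5 over europium emission ratio at 671 and 618 nm; 0% = plate median of compound wells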
TDP2 inh: TDP2 (human) inhibition, absorbance primary screen | O95551 | recombinant TDP2, T5PNP hydrolysis, p-nitrophenol absorbance 415 nm | inhibition, % at 12.8 µM | 370,000 compounds, 0.34% hits | AID 720702;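 active means inhibition above the mean of all tested compounds plus 3 SD, set per campaign, cut at about 25% in these data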;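 further: 0% = DMSO with enzyme and 100% = buffer with substrate but no TDP2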
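test system = human TDP2 enzyme | input = TDP2 enzyme at 120 nM final | medium = 50 mM Tris-HCl pH 7.5 with Mg2+, KCl, DTT, BSA | also added = T5PNP substrate, 5 mM | times = 2 h at 37 °C | technique = epi absorbance | benchmarks = high control without enzyme, low control DMSO plus TDP2 | replication = each compound tested once, singlicate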
UHRF1 binding: human UHRF1 methylated DNA binding inhibitors; UHRF1 binding to methylated oligo, TR-FRET; inhibition, % at 4.4 µM; 370,000 compounds, 0.75% hits;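 further: UHRF1 SRA domain binding a hemimethylated CpG hairpin DNA probe; 0% = median of test compound wells and 100% = reference inhibitor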
UHRF1 DNA bind: UHRF1 methyl-oligo binding inhibition as MBD2 counter-screen; UHRF1 binding to methylated oligonucleotide, TR-FRET; inhibition, % at 4.4 µM; 1,000 compounds, 25% hits; AID 720530; shares compounds with MBD2 DNA inh;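 further: UHRF1 SRA domain binding a labeled hemimethylated CpG hairpin DNA; 0% = vehicle only and 100% = reference inhibitor with vehicle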
MBD2 DBD conf: MBD2-DBD methyl-DNA binding inhibition, TR-FRET confirmation; 1,000 compounds, 26% hits; TR-FRET MBD2-DBD binding to methylated oligonucleotide; shares compounds with MBD2 DNA inh; inhibition, % at 4.4 µM; in the data active means inhibition above about 14%
* marks the source's active call; other numbers are inactive results; · = not tested or not shown; ! = repeats disagree. Unless noted, no stated cut-off is given here; in the data, active means inhibition above about 21%; inactive means the rest.

SMILES	Rin1 Abl inh	MBD2 DNA inh	LEDGF integ inh	TDP2 inh	UHRF1 binding	UHRF1 DNA bind	MBD2 DBD conf
O=C(NCCc1ccccc1)OCc1cn(-c2c(F)cccc2F)nn1	·	1	-5	7	1	·	·
COc1ccc(S(=O)(=O)Nc2nnc(C(C)(C)C)s2)cc1	2	0	-1	9	1	·	·
Cc1ccc(Oc2nc(CN3CCOCC3)nc3sc4c(c23)CCC(C)C4)cc1 (configuration not stated)	2	14*	3	8	-1	9	4
Cc1ccccc1NC(=O)OCCCN1C(=O)CCC12CCC(C)CC2 (configuration not stated)	·	-4	-2	3	-3	·	·
C/C(=N/NC(=O)c1ccco1)c1ccc(NC(=O)c2ccc(F)cc2)cc1	-1	14*	-1	-16	7	0	2
O=C1C=C(NCc2ccc(Cl)cc2)CC(c2ccco2)C1 (configuration not stated)	-2	5	8	-13	8	·	·
COC(=O)[C@]12CCCCC=C1N(Cc1ccc(OC)cc1)C(=O)[C@@H]2CC(=O)NCc1cccc(C(F)(F)F)c1	·	-4	2	1	-2	·	·
COC(=O)c1cc(C(=O)OCC(=O)NC(=O)NCc2ccccc2)cc([N+](=O)[O-])c1	4	17*	-1	2	19	4	2
O=c1[nH][nH]c2c1C(c1ccc(F)cc1)OC(CCc1ccccc1)C2 (configuration not stated)	·	-5	4	1	-8	·	·
CCOC(=O)CC[C@@]1(C(=O)OCC)C[C@@H](CC(=O)N2CCCC2)C(=O)N2CCCC=C21	·	-4	5	-8	2	·	·
CS(=O)(=O)N1CCC2(CC1)OCCN2S(=O)(=O)c1ccccc1	3	-4	3	-12	0	·	·
COc1ccc(OC)c(S(=O)(=O)N2CCC(C(=O)NCC3COCCO3)CC2)c1 (configuration not stated)	·	1	0	9	0	·	·
CC(C)CC1Nc2ncnc(N3CCOCC3)c2N(Cc2ccc(Cl)cc2)C1=O (configuration not stated)	0	21*!	-1	6	24*!	2	1
COC(=O)[C@]12C[C@H](CC(=O)N3CCN(C(=O)C4CC4)CC3)C(=O)N(Cc3ccco3)C1=C[C@H](C(C)C)O[C@@H]2C1CC1	·	6	4	0	6	·	·
COc1ccc(C(=O)NCc2cccnc2)cc1C(=O)NCc1cccnc1	0	5	-3	5	-1	·	·
CCN(CC(=O)NCc1cccs1)C(=O)Cc1ccc(Cl)c(Cl)c1	-1	2	-1	3	0	·	·
O=C(CN1CCN(c2cccc(Cl)c2)CC1)N1CCCC1	2	2	-2	-8	1	·	·
CC(C)n1nnnc1C1(C)CCSCC(=O)N1Cc1cccc(C(F)(F)F)c1 (configuration not stated)	·	-3	-1	9	-1	·	·
CCCc1nc2ccc(C(=O)OC)cn2c1Cc1cccc(F)c1	-2	17*	4	-5	26*	10	5
COc1ccc2c(c1O)-c1ccccc1CCN(C)C2	-3	-1	-2	0	-2	·	·
NCCCC[C@@H](C(=O)N1CCNCC1)n1cc(CN)nn1	-1	1	-4	1	0	·	·
COc1ccc(Br)cc1CNC(=O)CCNC(=O)Cn1ccc2ccccc2c1=O	-1	-5	-1	-1	-2	·	·
COc1ccc(OC)c(/C(O)=C/C(=O)C(=O)Nc2ccccc2OC)c1	3	15*	-1	15	19	6	0
CC(=O)C1C(c2ccc(F)c(F)c2)NC(=O)NC1(O)C(F)(F)F (configuration not stated)	3	24*	-5	0	3	5	0
O=C(/C=C/c1ccc(O)c([N+](=O)[O-])c1)c1ccc2ccccc2c1	-1	44*	3	-4	0	4	-1
SMILES	Rin1 Abl inh	MBD2 DNA inh	LEDGF integ inh	TDP2 inh	UHRF1 binding	UHRF1 DNA bind	MBD2 DBD conf
C[N+](=O)C1C(=O)Nc2ccccc21 (configuration not stated)	·	101*	-1	7	-3	3	-3
CCN(CC)CCCNc1nc2cc(OC)c(OC)cc2c2nc(-c3cccnc3)nn12	4	69*	0	4	68*	81*	78*
S=C(NCC1CCCCC1)OC1CCC12CCC(c1ccccc1)CC2 (configuration not stated)	·	-2	3	-1	1	·	·
COc1ccc(C2C(C(=O)Nc3ccc(Cl)cc3)CCC(=O)N2c2ccc(OC)cc2)cc1 (configuration not stated)	·	-1	1	2	3	·	·
Cc1cccc(NC(=O)CNC(=O)c2cccc(-n3cccc3)c2)c1C	1	31*	5	-11	69*	62*	44*
O=C(NCc1ccccc1)C1(C(=O)C2CC2)CC(c2ccccn2)=NO1 (configuration not stated)	·	-1	4	2	2	·	·
COc1cc(Cl)c(C)cc1NC(=O)CSc1sc2c(O)cc(=O)[nH]c2c1C#N	3	17*	11	0	33*	17	6
O=C(Nc1nnc(SCC(=O)N2CCCCC2)s1)c1c(F)cccc1F	-1	33*	0	10	-2	7	3
CCC(Sc1nc2ccccc2[nH]1)C(=O)Nc1ccc(NC(C)=O)cc1 (configuration not stated)	1	2	-1	9	-1	·	·
O=C(COc1ccc2ccccc2c1Br)Nn1cnnc1	-4	19*	5	24	17	4	2
Cc1ccc(OCC(=O)NNC(=O)C2CCCO2)c(C)c1 (configuration not stated)	4	18*	-1	5	3	8	1
O=c1c([N+](=O)[O-])c(Cl)c2ccccc2n1Cc1ccccc1	·	0	1	1	4	·	·
CC(C)OCCCn1c(=NC(=O)c2ccncc2)c(C#N)cc2c(=O)n3ccccc3nc21	5	-1	-2	-4	6	·	·
C=C(C)Cn1c(COc2ccccc2)nnc1SCC(=O)O	0	15*	2	3	0	4	3
Cc1ccccc1C(=O)N1CCN(C(=O)C(=O)c2cccc(C(F)(F)F)c2)CC1	·	2	-2	8	0	·	·
